Source: PMC4363136 (Biochemical pharmacology, 2014)

Experiments:
[1] = system: HeLa cells; experiment: MTT cell proliferation assay, HeLa; format: cell-based; conditions: 48 h
How it was run: (§1)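 Cell lines were grown in medium with 10% FBS and 1% penicillin/streptomycin: PC-3 in RPMI; HeLa, MIA PaCa-2 and T24 in DMEM. Cells were seeded at 5×10^3 per well, attached overnight, then given test compound (0–500 µM, from PBS solution, diluted in medium) for 48 h. MTT was added for 4 h and formazan dissolved in DMSO. A570 was read. IC50 is the concentration giving 50% inhibition of proliferation.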

[2] = system: T24 bladder cancer cells; experiment: MTT cell proliferation assay, T24; format: cell-based
How it was run: as §1

[3] = system: MAPs-rich tubulin; experiment: Light scattering assay of MAPs-rich tubulin polymerization; format: biochemical, goat; conditions: 50 µM compound, 1 mg/ml MAPs-rich tubulin, 37°C, 400 nm
[4] = system: PC-3 cells; experiment: MTT cell proliferation assay, PC-3; format: cell-based, human
How it was run: as §1

[5] = system: MIA PaCa-2 cells; experiment: MTT cell proliferation assay, MIA PaCa-2; format: cell-based
How it was run: as §1

[6] = Pharmacokinetics after oral administration; format: in vivo, CD-1 mice; conditions: for Fold increase in F compared to Nos: oral 50 mg/kg
How it was run: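 Male CD-1 mice (3 per group), fasted 3 h, were dosed once by oral gavage at 50 mg/kg in water. Plasma was collected by sparse retro-orbital sampling at 5 min–24 h. Samples were acetonitrile-precipitated with internal standard and assayed by LC-MS/MS (1 ng/mL–1 µg/mL). Non-compartmental analysis: linear-trapezoid AUClast, Cmax taken as observed. F is dose-normalized oral AUClast over IV (5 mg/kg) AUClast.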

[7] = Pharmacokinetics after intravenous administration; format: in vivo, CD-1 mice
How it was run: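 Male CD-1 mice, fasted 3 h, received a single IV dose of test compound at 5 mg/kg in water. Blood was sampled sparsely from the retro-orbital plexus at 5 min–24 h into K2EDTA. Plasma was protein-precipitated with acetonitrile and 7-hydroxynoscapine internal standard, then quantified by positive-mode MRM LC-MS/MS (calibration 1 ng/mL–1 µg/mL). Non-compartmental analysis: linear-trapezoid AUC, CL and Vss from IV data, C0 back-extrapolated.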

[8] = system: PC-3 cells; experiment: Immunofluorescence confocal microscopy of spindle morphology; format: cell-based, human; conditions: 12h and 24h
How it was run: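 PC-3 cells were grown on glass coverslips and exposed to test compound for 12 h or 24 h. Cells were fixed in −20 °C methanol for 10 min, then blocked in 2% BSA/PBS at 37 °C for 1 h. They were stained with anti-α- and anti-γ-tubulin (1:1000, 45 min, 37 °C) and Alexa Fluor 488/555 secondaries (1:1000, 45 min, 37 °C). DNA was stained with DAPI. Slides were mounted in antifade and imaged by confocal microscopy.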

[9] = system: pure tubulin; experiment: Light scattering assay of pure tubulin polymerization; format: biochemical, goat; conditions: 10 µM tubulin, 1M monosodium glutamate
[10] = system: MAPs rich tubulin; experiment: GTPase activity assay; format: biochemical, goat; conditions: different concentrations of compound, 10 min
[11] = system: pure tubulin; experiment: GTPase activity assay; format: biochemical, goat; conditions: 50 µM compound, compared to control
[12] = oral gavage 50 mg/kg, CD-1 mice, plasma
[13] = male, CD-1, mouse, plasma, po, 50 mg/kg
[14] = male, CD-1, mouse, plasma, iv, 5 mg/kg

SMILES: COc1ccc2c(c1OC)C(=O)O[C@@H]2[C@H]1c2c(c(Br)c3c(c2OC)OCO3)CCN1C [Compound 2, (S)-3-((R)-9-bromo-4-methoxy-6-methyl-5,6,7,8-tetrahydro-[1,3]dioxolo[4,5-g]isoquinolin-5-yl)-6,7-dimethoxyisobenzofuran-1(3H)-one, reference compound]
- IC50 ([1]; Homo sapiens): 436 µM
- IC50 ([2]; 48 h): 191 µM

SMILES: COc1ccc2c(c1OCCC[N+](C)(C)C)C(=O)O[C@@H]2[C@H]1c2c(cc3c(c2OC)OCO3)CCN1C.[Br-] [Compound 6a, 3-(((S)-5-methoxy-1-((R)-4-methoxy-6-methyl-5,6,7,8-tetrahydro-[1,3]dioxolo[4,5-g]isoquinolin-5-yl)-3-oxo-1,3-dihydroisobenzofuran-4-yl)oxy)-N,N,N-trimethylpropan-1-aminium bromide]
- Percent decrease in light scattering of MAP-tubulin [3]: 19 ± 6%

SMILES: COc1ccc2c(c1OCCCS(=O)(=O)O)C(=O)O[C@@H]2[C@H]1c2c(cc3c(c2OC)OCO3)CCN1C [Compound 6c, 3-(((S)-5-methoxy-1-((R)-4-methoxy-6-methyl-5,6,7,8-tetrahydro-[1,3]dioxolo[4,5-g]isoquinolin-5-yl)-3-oxo-1,3-dihydroisobenzofuran-4-yl)oxy)propane-1-sulfonic acid]
- IC50 ([4]; Homo sapiens, PC-3, 48 h): 275 µM
- Percent decrease in light scattering of MAP-tubulin [3]: 32 ± 14%

SMILES: COc1ccc2c(c1OC)C(=O)O[C@@H]2[C@H]1c2c(c(NCCCCS(=O)(=O)O)c3c(c2OC)OCO3)CCN1C [Compound 4b, 4-(((R)-5-((S)-4,5-dimethoxy-3-oxo-1,3-dihydroisobenzofuran-1-yl)-4-methoxy-6-methyl-5,6,7,8-tetrahydro-[1,3]dioxolo[4,5-g]isoquinolin-9-yl)amino)butane-1-sulfonic acid]
- IC50 ([4]; Homo sapiens, PC-3, 48 h): 490 µM
- Percent decrease in light scattering of MAP-tubulin [3]: 30 ± 9%

SMILES: COc1ccc2c(c1OCCCCS(=O)(=O)O)C(=O)O[C@@H]2[C@H]1c2c(c(Br)c3c(c2OC)OCO3)CCN1C [Compound 8b, 4-(((S)-1-((R)-9-bromo-4-methoxy-6-methyl-5,6,7,8-tetrahydro-[1,3]dioxolo[4,5-g]isoquin-olin-5-yl)-5-methoxy-3-oxo-1,3-dihydroisobenzofuran-4-yl)oxy)butane-1-sulfonic acid]
- IC50 ([4]; PC-3 cells, 48 h, MTT): 29 µM
- IC50 ([5]; MIA Paca-2, 48 h, MTT): 40 µM
- Bioavailability F ([6]; dose normalized AUClast, oral 50 mg/kg vs IV 5 mg/kg, CD-1 mice): 11
- Fold increase in F compared to Nos ([6]; CD-1 mice, 50 mg/kg): 0.9 fold
- Tmax ([6]; oral gavage 50 mg/kg, CD-1 mice): 4.8 min
- AUClast [6, 12]: 164 ng·h/mL
- Cmax [6, 12]: 14 ± 7 ng/mL
- IC50 ([1]; MTT): 53 µM
- CL ([7]; IV 5 mg/kg, CD-1 mice): 512 mL/min/kg
- VSS ([7]; IV 5 mg/kg, CD-1 mice): 23.81 L/kg
- half-life ([7]; IV 5 mg/kg, CD-1 mice): 22.8 min
- AUClast ([7]; IV 5 mg/kg, CD-1 mice, plasma): 145.41 ng·h/mL
- C0 ([7]; back extrapolated concentration, IV 5 mg/kg, CD-1 mice, plasma): 259.39 ng/mL
- IC50 ([2]; T24, 48 h, MTT): 32 µM
- spindle / mitotic phenotype [8]: induced a multipolar phenotype
- Percent decrease in light scattering of MAP-tubulin [3]: 68 ± 18%

SMILES: COc1ccc2c(c1OC)C(=O)O[C@@H]2[C@H]1c2c(cc3c(c2OC)OCO3)CCN1C [Compound 1, Noscapine, reference compound]
- IC50 ([4]; Homo sapiens, PC-3, 48 h): 100 µM
- IC50 ([5]; Homo sapiens, MIA PaCa-2, 48 h): 105 µM
- AUC(0-t) [6, 13]: 603 ng·h/mL
- Tmax [6, 13]: 4.8 min
- bioavailability [6, 13]: 13%
- Cmax ([6]; oral gavage 50 mg/kg, CD-1 mice, plasma, listed as Nos, 50 mg/kg): 1156 ± 19 ng/mL
- IC50 ([1]; Homo sapiens): 436 µM
- AUC(0-t) [7, 14]: 479 ng·h/mL
- C0 [7, 14]: 1210 ng/mL
- Vd [7, 14]: 4.55 L/kg
- clearance [7, 14]: 174 mL/min/kg
- half-life [7, 14]: 23.4 min
- IC50 ([2]; 48 h): 83 µM
- % Decrease in light scattering of pure tubulin ([9]; 10 µM compound): 5±1.5%
- % Decrease in light scattering of pure tubulin ([9]; 25 µM compound): 9±2.6%
- % Decrease in light scattering of pure tubulin ([9]; 50 µM compound): 13±2.9%
- Percent decrease in light scattering of MAP-tubulin [3]: 11 ± 4%
- change in GTPase activity of MAPs-rich tubulin [10]: remained almost unchanged

SMILES: COc1ccc2c(c1OCCCCS(=O)(=O)O)C(=O)O[C@@H]2[C@H]1c2c(cc3c(c2OC)OCO3)CCN1C [Compound 6b, 4-(((S)-5-methoxy-1-((R)-4-methoxy-6-methyl-5,6,7,8-tetrahydro-[1,3]dioxolo[4,5-g]isoquinolin-5-yl)-3-oxo-1,3-dihydroisobenzofuran-4-yl)oxy)butane-1-sulfonic acid]
- IC50 ([4]; Homo sapiens, PC-3, 48 h): 19 µM
- IC50 ([5]; Homo sapiens, MIA PaCa-2, 48 h): 30 µM
- AUC(0-t) [6, 13]: 611 ng·h/mL
- Tmax [6, 13]: 4.8 min
- bioavailability [6, 13]: 27%
- Cmax ([6]; oral gavage 50 mg/kg, CD-1 mice, plasma, 50 mg/kg): 2970 ± 60 ng/mL
- IC50 ([1]; Homo sapiens): 66 µM
- AUC(0-t) [7, 14]: 198 ng·h/mL
- C0 [7, 14]: 502 ng/mL
- Vd [7, 14]: 9.53 L/kg
- clearance [7, 14]: 369 mL/min/kg
- half-life [7, 14]: 37.8 min
- change in GTPase activity of pure tubulin [11]: did not change significantly
- IC50 ([2]; 48 h): 3.3 µM
- % Decrease in light scattering of pure tubulin ([9]; 10 µM compound): 14±6%
- % Decrease in light scattering of pure tubulin ([9]; 25 µM compound): 25±7.6%
- % Decrease in light scattering of pure tubulin ([9]; 50 µM compound): 35±7.2%
- spindle / mitotic phenotype [8]: induced a multipolar phenotype
- Percent decrease in light scattering of MAP-tubulin [3]: 74 ± 13%
- change in GTPase activity of MAPs-rich tubulin [10]: increased significantly

SMILES: COc1cc([C@@H]2c3cc4c(cc3[C@H](O)[C@H]3COC(=O)[C@H]23)OCO4)cc(OC)c1OC [podophyllotoxin]
- change in GTPase activity of MAPs-rich tubulin [10]: decreased

SMILES: COc1ccc2c(c1OCCC[N+](C)(C)C)C(=O)O[C@@H]2[C@H]1c2c(c(Br)c3c(c2OC)OCO3)CCN1C.[Br-] [Compound 8a, 3-(((S)-1-((R)-9-bromo-4-methoxy-6-methyl-5,6,7,8-tetrahydro-[1,3]dioxolo[4,5-g]isoquin-olin-5-yl)-5-methoxy-3-oxo-1,3-dihydroisobenzofuran-4-yl)oxy)-N,N,N-trimethylpropan-1-aminium bromide]
- Percent decrease in light scattering of MAP-tubulin [3]: 30 ± 12%

SMILES: COc1ccc2c(c1OCCCS(=O)(=O)O)C(=O)O[C@@H]2[C@H]1c2c(c(Br)c3c(c2OC)OCO3)CCN1C [Compound 8c, 3-(((S)-1-((R)-9-bromo-4-methoxy-6-methyl-5,6,7,8-tetrahydro-[1,3]dioxolo[4,5-g]isoquinolin-5-yl)-5-methoxy-3-oxo-1,3-dihydroisobenzofuran-4-yl)oxy)propane-1-sulfonic acid]
- IC50 ([4]; Homo sapiens, PC-3, 48 h): 55 µM
- IC50 ([5]; Homo sapiens, MIA PaCa-2, 48 h): 18 µM
- AUC(0-t) [6, 13]: 240 ng·h/mL
- Tmax [6, 13]: 4.8 min
- bioavailability [6, 13]: 21%
- Fold increase in F compared to Nos ([6]; CD-1 mice, 50 mg/kg): 1.7 fold
- IC50 ([1]; Homo sapiens): 53 µM
- AUC(0-t) [7, 14]: 133 ng·h/mL
- C0 [7, 14]: 307 ng/mL
- Vd [7, 14]: 18.4 L/kg
- clearance [7, 14]: 584 mL/min/kg
- half-life [7, 14]: 42 min
- IC50 ([2]; 48 h): 4 µM
- spindle / mitotic phenotype [8]: induced a multipolar phenotype
- Percent decrease in light scattering of MAP-tubulin [3]: 61 ± 21%

SMILES: COc1ccc2c(c1OC)C(=O)O[C@@H]2[C@H]1c2c(c(NCCCS(=O)(=O)O)c3c(c2OC)OCO3)CCN1C [Compound 4c, 3-(((R)-5-((S)-4,5-dimethoxy-3-oxo-1,3-dihydroisobenzofuran-1-yl)-4-methoxy-6-methyl-5,6,7,8-tetrahydro-[1,3]dioxolo[4,5-g]isoquinolin-9-yl)amino)propane-1-sulfonic acid]
- Percent decrease in light scattering of MAP-tubulin [3]: 27 ± 10%

SMILES: COc1ccc2c(c1OC)C(=O)O[C@@H]2[C@H]1c2c(c(NCCC[N+](C)(C)C)c3c(c2OC)OCO3)CCN1C.[Br-] [Compound 4a, 3-(((R)-5-((S)-4,5-dimethoxy-3-oxo-1,3-dihydroisobenzofuran-1-yl)-4-methoxy-6-methyl-5,6,7,8-tetrahydro-[1,3]dioxolo[4,5-g]isoquinolin-9-yl)amino)-N,N,N-trimethylpropan-1-aminium bromide]
- Percent decrease in light scattering of MAP-tubulin [3]: 29 ± 5%
